What was measured:
MCF7 = experiment: Antiproliferative activity against human MCF7 cells assessed as reduction in cell viability after 72 hrs by MTS-PMS assay; conditions: MCF7, 72 h
[1] = Immunomodulatory activity in human TALL-104 cells assessed as effect on degranulation by measuring augmentation of CD3-stimulated anti-LAMP fluorescence at 100 uM preincubated for 30 mins followed by anti-LAMP addition and incubated for 50 mins in the dark by flow cytometric analysis relative to control; assay type: functional
[2] = Antiproliferative activity against human PBMC assessed as reduction in cell viability after 70 hrs by Quanti-blue assay; assay type: cell-based
Outline: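 QB fluorescence viability assay; hPBMCs purified by density centrifugation from purchased human blood, stored frozen, resuspended in RPMI-1640 with 10% heat-inactivated FBS, HEPES, pyruvate, non-essential amino acids and BME; seeded at 10^6 cells/mL. Compounds at 50 μM, 70 h plus 2 h with detection reagent; λex 530/λem 590 nm. Three independent repeats.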

MDA-MB-231 = experiment: Antiproliferative activity against human MDA-MB-231 cells assessed as reduction in cell viability after 72 hrs by MTS-PMS assay; assay type: functional; conditions: MDA-MB-231, 72 h
Outline: (§1)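 MTS-PMS viability test. Cells were seeded at 3,000/well and left 24 h at 37 °C, 5% CO2, then exposed to compound for 72 h. Screening was at 50 μM for HCT116 and MCF-7 and […], with final DMSO ≤1%. MTS:PMS was mixed 20:1, added for 3 h, and absorbance read at 490 nm. At least two independent runs were done, each in triplicate.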

HuT78 = experiment: Antiproliferative activity against human HUT78 cells assessed as reduction in cell viability after 70 hrs by Quanti-blue assay; assay type: functional; conditions: Homo sapiens, HuT78, 70 h
Outline: (§2)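 Quanti-Blue viability kit. HuT-78 and Molt-4 cells were grown in RPMI-1640 and seeded at 10^5 cells/mL. Compounds were screened at 50 μM for 70 h, with detection reagent present for the final 2 h. Fluorescence was read at ex 530/em 590 nm. IC50 from dose-response came from linear regression. Three independent runs.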

MOLT-4 = experiment: Antiproliferative activity against human MOLT4 cells assessed as reduction in cell viability after 70 hrs by Quanti-blue assay; assay type: functional; conditions: Homo sapiens, MOLT-4, 70 h; outline: as §2
HCT-116 = experiment: Antiproliferative activity against human HCT116 cells assessed as reduction in cell viability after 72 hrs by MTS-PMS assay; assay type: functional; conditions: Homo sapiens, HCT-116, 72 h; outline: as §1
Histone deacetylase 2 = Histone deacetylase 2 (Homo sapiens, UniProt Q92769); experiment: Inhibition of full length recombinant human HDAC2 expressed in baculovirus expression system using fluorogenic peptide RHKK(Ac) as substrate by fluorescence assay
Histone deacetylase 2, sequence (Q92769 whole entry): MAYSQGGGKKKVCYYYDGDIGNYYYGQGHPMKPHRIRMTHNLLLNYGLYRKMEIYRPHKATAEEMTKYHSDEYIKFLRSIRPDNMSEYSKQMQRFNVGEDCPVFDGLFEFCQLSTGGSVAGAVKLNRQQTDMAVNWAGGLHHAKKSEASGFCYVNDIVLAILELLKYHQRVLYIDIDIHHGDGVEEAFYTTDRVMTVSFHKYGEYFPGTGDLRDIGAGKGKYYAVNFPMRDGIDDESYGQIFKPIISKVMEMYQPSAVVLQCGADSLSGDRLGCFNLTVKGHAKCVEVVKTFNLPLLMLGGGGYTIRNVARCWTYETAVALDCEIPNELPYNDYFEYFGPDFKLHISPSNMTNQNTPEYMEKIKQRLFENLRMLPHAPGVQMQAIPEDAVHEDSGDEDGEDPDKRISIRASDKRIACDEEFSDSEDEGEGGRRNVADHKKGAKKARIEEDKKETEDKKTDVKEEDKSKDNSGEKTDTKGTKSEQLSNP

Row | SMILES | GI50 (MCF7) | Activity [1] | GI50 at 70 h [2] | GI50 (MDA-MB-231) | GI50 (HuT78) | GI50 (MOLT-4) | GI50 (HCT-116) | IC50 (Histone deacetylase 2)
1 | O=C(CCCCCCC(=O)Nc1ccccc1)NO [VORINOSTAT] | 29.1 µM |  |  |  |  |  |  | 
2 | CCOC(=O)NCCCC(=O)NCCc1cccc(F)c1 | > 50 µM | 90% | > 50 µM | > 50 µM | > 50 µM | > 50 µM | > 50 µM | > 1 µM
3 | CC(C)(C)CC(=O)NCCCC(=O)NCCc1ccccc1 | > 50 µM | 73% | > 50 µM | > 50 µM | > 50 µM | > 50 µM | > 50 µM | > 1 µM
4 | CCOC(=O)NCCCC(=O)Nc1nc(-c2cccc([N+](=O)[O-])c2)cs1 | > 50 µM | 58% | > 50 µM | > 50 µM | > 50 µM | > 50 µM | > 50 µM | > 1 µM
5 | CCOC(=O)NCCCC(=O)NCCc1cccc(Cl)c1 | > 50 µM | 75% | > 50 µM | > 50 µM | > 50 µM | > 50 µM | > 50 µM | > 1 µM
6 | CC(=O)NCCCC(=O)NCCc1ccccc1 | > 50 µM | 83% | > 50 µM | > 50 µM | > 50 µM | > 50 µM | > 50 µM | > 1 µM
7 | CCCOC(=O)NCCCC(=O)NCCc1ccccc1 | > 50 µM | 94% | > 50 µM | > 50 µM | > 50 µM | > 50 µM | > 50 µM | > 1 µM
8 | O=C(CCCNC(=O)N1CCCC1=O)NCCc1ccccc1 | > 50 µM | 95% | > 50 µM | > 50 µM | > 50 µM | > 50 µM | > 50 µM | > 1 µM
9 | CCOC(=O)NCCCC(=O)OCCc1ccccc1 | > 50 µM | 88% | > 50 µM | > 50 µM | > 50 µM | > 50 µM | > 50 µM | > 1 µM
10 | CCNC(=O)OCCCC(=O)NCCc1ccccc1 | > 50 µM | 100% | > 50 µM | > 50 µM | > 50 µM | > 50 µM | > 50 µM | > 1 µM
11 | CCOC(=O)NCCCC(=O)Nc1ccc(CO[Si](C)(C)C(C)(C)C)cc1 | 23.7 µM | 126% | > 50 µM | > 50 µM | > 50 µM | > 50 µM | > 50 µM | > 1 µM
12 | CCOC(=O)NCCCC(=O)NCCC(C)C | > 50 µM | 88% | > 50 µM | > 50 µM | > 50 µM | > 50 µM | > 50 µM | > 1 µM
13 | CCOC(=S)NCCCC(=O)NCCc1ccccc1 | > 50 µM | 105% | > 50 µM | > 50 µM | > 50 µM | > 50 µM | > 50 µM | > 1 µM
14 | CC(=O)SCCC(=O)NCCCC(=O)NCCc1ccccc1 | > 50 µM | 77% | > 50 µM | > 50 µM | > 50 µM | > 50 µM | > 50 µM | > 1 µM
15 | CCOC(=O)NCCCC(=O)Nc1nccs1 | > 50 µM | 91% | > 50 µM | > 50 µM | > 50 µM | > 50 µM | > 50 µM | > 1 µM
16 | O=C(CCCNC(=O)c1ccccc1)NCCc1ccccc1 | > 50 µM | 85% | > 50 µM | > 50 µM | > 50 µM | > 50 µM | > 50 µM | > 1 µM
17 | CCOC(=O)NCCCCC(=O)NCCc1ccccc1 | > 50 µM | 83% | > 50 µM | > 50 µM | > 50 µM | > 50 µM | > 50 µM | > 1 µM
18 | CCSC(=O)NCCCC(=O)NCCc1ccccc1 | > 50 µM | 76% | > 50 µM | > 50 µM | > 50 µM | > 50 µM | > 50 µM | > 1 µM
19 | C=CCOC(=O)NCCCC(=O)NCCc1ccccc1 | > 50 µM | 87% | > 50 µM | > 50 µM | > 50 µM | > 50 µM | > 50 µM | > 1 µM
20 | O=C(CCCNC(=O)OCc1ccccc1)NCCc1ccccc1 | > 50 µM | 79% | > 50 µM | > 50 µM | > 50 µM | > 50 µM | > 50 µM | > 1 µM
21 | CCOC(=O)NCCCC(=O)NCCc1ccc(Cl)cc1 | > 50 µM | 85% | > 50 µM | > 50 µM | > 50 µM | > 50 µM | > 50 µM | > 1 µM
22 | CC(C)(C)OC(=O)NCCCC(=O)NCCc1ccccc1 | > 50 µM | 82% | > 50 µM | > 50 µM | > 50 µM | > 50 µM | > 50 µM | > 1 µM
23 | CCC(=O)NCCCC(=O)NCCc1ccccc1 | > 50 µM | 91% | > 50 µM |  | > 50 µM | > 50 µM | > 50 µM | > 1 µM
24 | COc1cccc2c1C(=O)c1c(O)c3c(c(O)c1C2=O)C[C@@](O)(C(=O)CO)C[C@@H]3O[C@H]1C[C@H](N)[C@H](O)[C@H](C)O1 [DOXORUBICIN] |  |  |  | 10.7 µM |  |  | 21.4 µM | 
25 | CCOC(=O)NCCCCCC(=O)Nc1ccccc1 | > 50 µM |  | > 50 µM | > 50 µM | > 50 µM | > 50 µM | > 50 µM | > 1 µM

From ChEMBL document CHEMBL4428107 (Bioorg Med Chem, 2016)
